Compound activity as filed in PubChem.
Scp-1 inhibitor: inhibitors of human Scp-1 phosphatase; inhibition, % at 20 µM; Q9GZU7; hit rate 0.88% among 340,000; Recombinant Scp1, phosphopeptide, malachite green phosphate absorbance;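 active = inhibition above about 50% at 20 µM, limit read from the data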;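 also: plate controls were DMSO wells with enzyme for no effect and wells lacking enzyme for full effect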
Target sequence (Q9GZU7 76-261 limits assumed): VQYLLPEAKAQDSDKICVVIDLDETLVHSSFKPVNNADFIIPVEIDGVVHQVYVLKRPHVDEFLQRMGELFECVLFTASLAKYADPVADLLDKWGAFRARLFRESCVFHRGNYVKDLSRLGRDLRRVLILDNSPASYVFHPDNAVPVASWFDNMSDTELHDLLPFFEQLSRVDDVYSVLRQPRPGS
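Assay system: SCP-1 catalytic fragment, aa 76-261 | Buffer or medium: Tris acetate buffer pH 5.5 with MgCl2 and Tween-20 | Compound: One concentration, 20 µM, with 1.0% DMSO | Also added: Phospho 17-mer peptide substrate | Signal: Absorbance at 630 nm | Incubation: 45 min enzyme reaction at room temperature | Measure: % inhibition of SCP-1 phosphate liberation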
DNMT1 inh: inhibitors of human DNMT1. DNMT1 molecular beacon, Hinp1I cleavage, fluorescence. inhibition (reported as % activation of signal), % at 10 µM. P26358. hit rate 0.83% among 360,000; in the data active = inhibition above about 50%
LMPTP block: LMPTP (human) inhibition | P24666 | recombinant LMPTP-A, OMFP fluorogenic substrate, fluorescence intensity | inhibition, % at 20 µM | hit rate 0.22% among 360,000 | AID 651560;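 active = compounds that cut the enzyme signal by at least half of the control window in the single-dose screen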;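 also: plate controls were DMSO wells with enzyme plus substrate for no effect and substrate without enzyme for full effect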
Target sequence (P24666 whole entry, looked up): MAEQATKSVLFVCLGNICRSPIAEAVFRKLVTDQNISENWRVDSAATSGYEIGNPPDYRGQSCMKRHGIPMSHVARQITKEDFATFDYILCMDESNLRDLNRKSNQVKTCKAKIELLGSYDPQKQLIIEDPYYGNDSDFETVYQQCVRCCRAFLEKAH
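Test system: LMPTP-A phosphatase enzyme. Amount: LMPTP-A at 0.625 nM final in the reaction. Reagent: OMFP substrate, 400 µM final. Times: 50 min at room temperature. Signal: endpoint fluorescence intensity from OMFP dephosphorylation. Read-out basis: % inhibition. Benchmarks: no-enzyme and uninhibited controls.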
STEP inh: blocks human striatal-enriched tyrosine phosphatase; P54829; recombinant STEP, OMFP fluorogenic substrate, fluorescence; inhibition, % at 20 µM; hit rate 0.25% among 360,000; AID 588621;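 active = inhibition at 20 µM, scaled per plate between control wells, above about 37%, limit read from the data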;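 also: 0% = DMSO with enzyme and substrate and 100% = substrate only without enzyme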
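material = STEP tyrosine phosphatase | reagent = fluorogenic phosphatase substrate OMFP at 25 µM final | doses = single compound dose of 20 µM, 1% DMSO final | schedule = 20 min reaction, room temperature, in the dark | measured by = fluorescence, 480/540 nm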
SUMO1 PPI mod: SUMO1-SIM interaction modulation | P63165 | SUMO1 binding to a labelled peptide, TR-FRET, 1 h | inhibition, % at 20 µM | hit rate 0.33% among 360,000 | AID 602429; in the data active = inhibition above about 37%
Target sequence (P63165 whole entry, looked up): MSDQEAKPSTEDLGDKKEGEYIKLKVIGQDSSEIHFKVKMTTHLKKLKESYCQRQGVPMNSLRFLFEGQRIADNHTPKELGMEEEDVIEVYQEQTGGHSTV
NadD block: inhibitors of Staphylococcus aureus NadD. purified NadD enzyme, colorimetric absorbance read-out. inhibition, % at 20 µM. hit rate 0.78% among 360,000. AID 602399; in the data active = inhibition above about 26%
NadD inh conf: NadD (S. aureus) inhibition, single concentration confirmation; AID 624309; shares compounds with NadD block; purified S. aureus NadD, colorimetric enzyme assay; inhibition, % at 20 µM; hit rate 13% among 2,000; in the data active = inhibition mostly above about 42%, no sharp cut-off; inactive = mostly below about 42%
* marks the source's active call; other numbers are inactive results. A selection: hits, their analogues and other compounds. The true share with any hit is near 2.4%.

Screening CC(C)(C)OC(=O)[C@H](Cc1ccccc1)NC(=O)c1ncn2c1c(=O)[nH]c1ccc(Br)cc12 returned DNMT1 inh 47.8, LMPTP block 73.0*, STEP inh 1.5, SUMO1 PPI mod -27.7, NadD block 39.8* and NadD inh conf 3.9.
For S=c1[nH]nc(Nc2cccc3ccccc23)s1 the results were Scp-1 inhibitor -6.9, DNMT1 inh -7.9, LMPTP block 0.6, STEP inh 2.1, SUMO1 PPI mod -2.9, NadD block 37.2* and NadD inh conf 43.5.
`Oc1ccc(C[C@H]2CNC(=S)N2CC2CCCN2C[C@H](Cc2ccccc2)N2C[C@H](Cc3ccc(O)cc3)N(CC3CCCCC3)C2=S)cc1` (stereo partly specified) gave DNMT1 inh -40.1, LMPTP block 4.4, STEP inh 1.5, SUMO1 PPI mod 8.1, NadD block 53.4* and NadD inh conf 19.5.
`Cc1cc(-c2csc(NC(=O)c3ccc(=O)[nH]c3)n2)c(C)n1Cc1ccccc1` gave Scp-1 inhibitor -8.1, DNMT1 inh -12.5, LMPTP block 3.7, STEP inh -0.2, SUMO1 PPI mod 4.9, NadD block 48.1* and NadD inh conf 39.7.
Cc1nc2ccccc2c2oc(C(=O)N3CCN(C(=O)c4ccco4)CC3)cc12 was read as Scp-1 inhibitor 7.1, DNMT1 inh 2.3, LMPTP block 0.5, STEP inh 1.6, SUMO1 PPI mod 0.2 and NadD block 1.4.
For O=[N+]([O-])c1ccc(N/N=C/c2sc(N3CCOCC3)nc2-c2ccccc2)c(S(=O)(=O)Nc2ccc(Cl)cc2)c1 the results were Scp-1 inhibitor 10.0, DNMT1 inh 2.7, LMPTP block 10.9, STEP inh -7.8, SUMO1 PPI mod -18.4, NadD block 57.5* and NadD inh conf 5.2.
`COC(=O)CCCC1=CC2=CC(=O)C(C)(OC(=O)c3cccs3)C(=O)C2=CN1Cc1ccccc1` (stereo unspecified) gave Scp-1 inhibitor 9.3, DNMT1 inh -16.2, LMPTP block 8.7, STEP inh 1.7, SUMO1 PPI mod -19.2 and NadD block 8.3.
Cc1cccn2c(CN3CCNC(=O)CC3)c(C(=O)N(C)CCc3ccccc3)nc12 was read as Scp-1 inhibitor -6.2, DNMT1 inh -1.2, LMPTP block -0.8, STEP inh -2.7, SUMO1 PPI mod 2.5 and NadD block 4.3.
For CCC(Sc1nc2ccsc2c(=O)n1Cc1ccc(C(=O)O)cc1)C(=O)Nc1ccc(C)c(Cl)c1 (stereo unspecified) the results were Scp-1 inhibitor -13.3, DNMT1 inh -0.2, LMPTP block 2.2, STEP inh 0.2, SUMO1 PPI mod 7.5, NadD block 47.8* and NadD inh conf 47.0*.
Cc1ccc(-c2nnn(CCOc3cccc(Br)c3)n2)cc1 was read as Scp-1 inhibitor -6.7, DNMT1 inh 1.3, LMPTP block 3.7, STEP inh -2.2, SUMO1 PPI mod 1.5 and NadD block 5.4.
Screening CCOC(=O)c1cc(OCC)c2c(ccc3cc(OC)ccc32)n1 returned DNMT1 inh -4.1, LMPTP block 0.8, STEP inh 3.9, SUMO1 PPI mod 4.3 and NadD block -6.5.
Screening O=C(c1ccnc(Cl)c1)N1CCCC(N2CCN(c3ccccc3F)CC2)C1 (stereo unspecified) returned Scp-1 inhibitor -3.5, DNMT1 inh -1.0, LMPTP block 1.8, STEP inh 1.0, SUMO1 PPI mod 3.6 and NadD block -6.6.
For O=c1[nH]c2cc3c(cc2cc1CN(Cc1ccccc1)Cc1nnnn1Cc1ccco1)OCCO3 the results were Scp-1 inhibitor -1.9, DNMT1 inh 4.2, LMPTP block 26.5, STEP inh 4.0, SUMO1 PPI mod 16.3, NadD block 33.1* and NadD inh conf 15.0.
Clc1ccc(Nc2ncnc3c2cnn3-c2ccccc2)cc1 was read as Scp-1 inhibitor -4.5, DNMT1 inh -7.3, LMPTP block 3.0, STEP inh -0.5, SUMO1 PPI mod 3.1 and NadD block -2.6.
`NS(=O)(=O)c1ccc(NC(=S)N2CCN(c3ccccc3Cl)CC2)cc1` gave Scp-1 inhibitor -11.1, DNMT1 inh -2.0, LMPTP block -0.7, STEP inh -1.6, SUMO1 PPI mod 8.1 and NadD block 4.8.
